Sampled rows, rich in hits. Any-hit rate of the full collection: about 3.7%.
DTT redox prof – compounds producing H2O2 with reducing agent – biochemical, NIH compound library profiling, artefact control for MLSCN library redox annotation, primary screen | DTT-dependent redox cycling H2O2, phenol red/HRP absorbance; 100% = 100 µM peroxide control, 0% = buffer | 0.03% of 200,000 active | AID 878, 2007 | activation, % at 10 µM;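 active = activation of at least 50% relative to the plate's high and low controls in the primary single-dose screen; inactive = activation below 50%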;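 also: compound incubated with DTT at 0.8 mM final as the reducing agent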
MT stabilizer – microtubule stabilizers in HeLa cells, primary screen, imaging, high-content imaging; HeLa tubulin immunostaining HCS, 24 h; share of cells brighter than vehicle mean+2SD; % tubulin-high responders, % at 10 µM; 0.83% of 200,000 active;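 active = plate Z-score above 3 for both tubulin-high and condensed-nucleus cell shares, with cell loss under 80%, at 10 µM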;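 also: anti alpha tubulin signal scored within the nucleus-defined area of each cell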
b-catenin transl – modulators of beta-catenin nuclear translocation, primary screen, imaging, HeLa cells, immunofluorescence, high-content; nuclear translocation activity, % at 5 µM; 0.3% of 190,000 active; AID 1665, 2009;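 active = nuclear translocation activity above 50% at 5 µM, with a well cell count of 50 or more; inconclusive = wells under 50 cells across six images, flagged as toxic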;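 also: per-cell ratio of nuclear to cytoplasmic median beta-catenin stain intensity; plate controls were DMSO negative control for no effect and GSK-3 inhibitor IX positive control for full effect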
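Signal – beta-catenin immunofluorescence imaging with DAPI · Test system – human HeLa cell line · Dosing – 5 µM primary single dose, 0.1% DMSO, 0.02–20 µM confirmation series · Measure – % activation, nuclear-to-cytoplasmic median beta-catenin signal ratio per cell · Incubation – 24 h compound exposure at 37°C, 5% CO2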
Cl transport mod – KCC2 cotransporter modulators, thallium flux, primary screen, cell-based, HEK293 KCC2, FluoZin-2 fluorescence, MLSMR; KCC2 cells, thallium flux FluoZin-2 fluorescence; B-score of Tl+ flux slope (higher = more flux/activation; lower = inhibition) at 10 µM; 2.2% of 190,000 active;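 active = thallium flux slope and its plate-corrected score both differing from the plate sample mean at a set confidence after two filtering rounds, in either direction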;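 also: slope of fluorescence scaled to starting intensity during 10 to 20 s after thallium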
ROMK mod – ROMK potassium channel modulators, primary screen, cell-based, thallium flux, MLSMR library; ATP-sensitive inward rectifier potassium channel 1 (Homo sapiens), P48048; Tet-inducible ROMK, thallium flux fluorescence; actives lie on both sides; 2% of 130,000 active; AID 1918, 2009; B-score at 10 µM;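 active = signal ratio slope over the read window, or its plate-corrected B-score, at least 3 SD from the plate mean, either direction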;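 also: B-score of the F/F0 ratio slope over 7 to 12 s after thallium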
Target sequence (P48048 whole entry, looked up): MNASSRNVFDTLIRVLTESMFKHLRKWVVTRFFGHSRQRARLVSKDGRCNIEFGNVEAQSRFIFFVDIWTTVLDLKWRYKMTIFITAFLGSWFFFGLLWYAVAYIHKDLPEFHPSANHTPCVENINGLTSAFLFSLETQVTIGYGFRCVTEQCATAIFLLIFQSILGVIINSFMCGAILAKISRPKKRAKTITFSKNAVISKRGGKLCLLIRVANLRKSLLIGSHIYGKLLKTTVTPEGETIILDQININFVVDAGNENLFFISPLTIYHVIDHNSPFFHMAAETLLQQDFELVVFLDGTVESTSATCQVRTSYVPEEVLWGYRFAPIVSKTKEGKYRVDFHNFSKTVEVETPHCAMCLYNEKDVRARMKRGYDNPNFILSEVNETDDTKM
KCC2 sec1 – KCC2 modulators in sodium-free buffer, confirmation, cell-based, HEK293 KCC2, thallium flux, secondary assay; shares compounds with Cl transport mod; FluoZin2 fluorescence; active compounds read high; normalised thallium flux (F/F0 slope) at 10 µM; 15% of 3,700 active;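 active = thallium flux slope above the same plate's solvent-only control mean plus 3 SD; inconclusive = the two replicate wells disagree; inactive = no significant difference from solvent-only control wells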
KCC2 bumet counter – thallium flux persisting under bumetanide in KCC2 cells, confirmation, counter-screen for KCC2 modulator project, cell-based, HEK293 KCC2, FluoZin2, secondary assay 3 | shares compounds with Cl transport mod | normalized thallium flux at 10 µM | HEK293-KCC2 + bumetanide/ouabain; active compounds read high | 49% of 3,700 active;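 active = thallium entry rate above the same plate's blocked-transporter control wells by more than 3 SD; inconclusive = the two repeat wells disagree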;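 also: raw slope of fluorescence over initial fluorescence between 10 and 20 s after thallium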
KCC2 sec2 – KCC2 modulators without ouabain present, confirmation, cell-based, HEK293 KCC2, thallium flux, FluoZin2, secondary assay 2. shares compounds with Cl transport mod. thallium flux FluoZin2 fluorescence; actives lie on both sides; F/F0 rise rate, 10–20 s post-thallium. normalized thallium flux at 10 µM. 23% of 3,700 active;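 active = thallium flux slope more than 3 SD above or below the plate's solvent-only control mean, mostly below; inconclusive = the two repeat wells disagreed; inactive = no significant shift from solvent-only controls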;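 also: raw slope with 0.1% DMSO as baseline and bumetanide as block control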
HEK293 Tl flux – thallium flux modulation in parental HEK cells, confirmation, counter-screen for KCC2 modulator project, cell-based, counterscreen 1. shares compounds with Cl transport mod. 46% of 3,700 active. HEK293 parental cells, thallium flux FluoZin2, ouabain; baseline-ratio fluorescence slope, 10–20 s after thallium. thallium flux rate (normalised fluorescence) at 10 µM;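 active = thallium flux rate significantly above the same plate's solvent-only control wells, beyond their mean plus 3 SD; inconclusive = the two replicate wells gave conflicting results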
KCC2 ouabain – KCC2 inhibitors and activators, ouabain retest, confirmation, HEK-KCC2 cells; shares compounds with Cl transport mod; HEK293-KCC2, thallium flux FluoZin2 fluorescence; bidirectional: low = inhibitor, high = activator; raw Tl+ flux slope (below DMSO = inhibition, above = activation) at 10 µM; 48% of 3,700 active; AID 1717, 2009;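 active = thallium flux slope beyond 3 SD from same-plate DMSO control mean in most replicates, usually higher, sometimes lower; inconclusive = repeat tests gave conflicting results; inactive = no significant difference from controls in most replicates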;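 also: slope of initial-normalized fluorescence between seconds 10 and 20 after thallium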
HEK counter2 – native HEK Tl+ uptake effects, second counter-screen – HEK cells, counterscreen 2, counter-screen for KCC2 modulator project, confirmation. shares compounds with Cl transport mod. HEK293 parental, thallium flux FluoZin-2 fluorescence slope. thallium flux slope at 10 µM. 33% of 3,700 active;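 active = thallium flux slope above the same plate's solvent-control mean plus 3 SD in both duplicate wells; inconclusive = duplicate wells that disagreed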;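 also: run without ouabain in cells lacking the KCC2 cotransporter; slope of fluorescence scaled to its starting value between 10 and 20 s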
* = called active by the depositor; ? = inconclusive; / = not tested or not shown.

SMILES	DTT redox prof	MT stabilizer	b-catenin transl	Cl transport mod	ROMK mod	KCC2 sec1	KCC2 bumet counter	KCC2 sec2	HEK293 Tl flux	KCC2 ouabain	HEK counter2
COc1ccc(CN2CCCCC2C)c(C)c1C (configuration not stated)	0.2	4.7	-2.6	/	/	/	/	/	/	/	/
O=C(N/N=C/c1cccc(OC(=O)c2ccco2)c1)c1ccc(F)cc1	0.1	1.5	-0.9	0.0046	0.141	/	/	/	/	/	/
COc1cc2ncnc(NCc3ccccc3Cl)c2cc1OC	-0.4	1.1	1.8	-0.997	-1.6	/	/	/	/	/	/
Cc1ccc(C)c(N=Nc2ccc(O)c3ncccc23)c1	1.9	6.1	-0.7	13*	/	?	0.0118*	0.0321	0.0105*	0.032*	?
Cc1ccc(NC(=O)c2ccccc2NS(=O)(=O)c2ccc(Cl)s2)cc1	0.1	2.5	1.4	-3.71*	0.00196	0.00711	?	0.022*	0.00717	?	0.0101
O=c1ccc(N=Nc2ccccc2)ccc1O	/	/	1.0	151*	/	0.0123*	0.121*	0.12*	0.113*	0.116*	0.109*
CC(=O)Nc1cc(C(=O)NCCN2CCN(Cc3ccccc3)CC2)ccc1Sc1ccc(C)cc1	-0.2	1.6	-0.5	-0.863	-1.53	/	/	/	/	/	/
CC1CCC(C(C)C)C(OC(=O)COC(=O)c2cccn2C)C1 (configuration not stated)	1.6	5.4	-6.2	-0.929	/	/	/	/	/	/	/
COc1ccc(C(=O)CSc2nnc(NC(=O)C3CC(=O)N(c4ccccc4C)C3)s2)cc1 (configuration not stated)	0.5	1.5	-1.3	-0.302	/	/	/	/	/	/	/
Cc1ccc(-n2cccc2/C=C2\C(=N)N3N=C(c4ccco4)SC3=NC2=O)cc1	0.2	2.1	2.2	3.89	1.87	/	/	/	/	/	/
COc1cccc(-c2nnc(NC(=O)c3cccc(F)c3)o2)c1	/	/	-0.2	33.1*	/	?	0.103*	0.0883*	0.0854*	0.0921*	0.0834*
CC(NC(=O)Cc1cccs1)c1ccc2c(c1)OCO2 (configuration not stated)	0.6	3.9	-0.9	1.69*	/	0.00905	0.00675	0.0323	0.00434	0.021	0.0112
COc1ccc(-c2nnc3n(CCc4ccccc4)c(=O)c4ccccc4n23)cc1OC	0.5	2.5	-1.9	4.43*	/	0.00878	0.017*	0.0284	0.00966*	?	?
O=C(C1CCC(CNc2nc(=S)[nH]c3ccccc23)CC1)N1CCN(c2ccc(F)cc2)CC1 (configuration not stated)	0.0	2.3	0.1	-7.52*	0.1	0.00511	0.00462	0.022*	0.006*	0.0104*	0.00874
Cc1scc(-c2n[nH]c(=S)n2C(C)c2ccccc2)c1C (configuration not stated)	-0.1	4.0	0.7	7.73*	/	0.00933	0.0403*	0.0278	0.0112*	?	?
CSc1ccccc1NC(=S)Nc1ccc(S(N)(=O)=O)cc1	-0.9	3.3	-0.3	3.02*	0.0454	0.00752	0.00752*	0.0333	0.00965*	?	?
Cc1cccc(N2CCN(C(c3cccs3)c3nnnn3C(C)(C)C)CC2)c1C (configuration not stated)	0.1	4.5	-4.9	/	0.0563	/	/	/	/	/	/
COC(=O)N/N=C/c1c(C)cc(C)cc1C	-0.4	3.7	3.4	-5.31*	-0.728	0.0103	0.00583	0.0325	0.00754	0.0236	0.0109
COc1cc(NC(=O)Cn2ncc(Cl)c(Cl)c2=O)c(C)cc1[N+](=O)[O-]	0.6	14.3	6.5	-5.06*	-1.94	0.00832	0.00535	0.0334	0.00587*	0.0169*	0.01
Cc1nc2ccccc2c(=O)n1NC(=O)CCC(=O)O	-0.4	1.5	-0.7	1.2	0.689	/	/	/	/	/	/
Cc1ccc(/C=N/NC(=O)c2ccc(Br)o2)s1	-0.6	3.1	/	5.31*	0.609	0.0091	0.00924*	0.033	?	0.0205	0.012
O=S(=O)(c1ccc2oc(=S)[nH]c2c1)N1CCCCC1	/	/	-3.4	-0.405	/	/	/	/	/	/	/
Brc1ccccc1OCCOc1cccc2cccnc12	0.2	1.9	4.0	0.312	/	/	/	/	/	/	/
CCCC(c1nnnn1Cc1ccc(OC)cc1)N1CCN(c2ccccc2)CC1 (configuration not stated)	-2.6	5.9	-7.5	-1.27	/	/	/	/	/	/	/
CC(/C=C/c1ccccc1F)=N\NC(=O)c1ccc(Cl)cc1	-1.3	1.3	-1.9	6.21*	-0.128	0.0238*	0.0201*	?	0.0152*	0.0217*	0.0195*
SMILES	DTT redox prof	MT stabilizer	b-catenin transl	Cl transport mod	ROMK mod	KCC2 sec1	KCC2 bumet counter	KCC2 sec2	HEK293 Tl flux	KCC2 ouabain	HEK counter2
O=C1OC(c2cccs2)=N/C1=C\c1ccc(-c2ccccc2Cl)o1	1.2	3.7	?	/	/	0.00589	0.00448	0.0282	0.00489*	?	0.00883
CCn1cc(C(=O)OCC(=O)c2cc(C)n(-c3ccccc3)c2C)c(=O)c2ccc(C)nc21	-0.3	3.0	-3.5	-0.782	-0.36	/	/	/	/	/	/
O=C(O)c1ccccc1C(=O)Nc1ccc(-c2csc(-c3ccccc3)n2)cc1	-0.3	2.0	2.4	-1.52	/	/	/	/	/	/	/
COC(=O)c1cccnc1NC(=S)NC1CCCCC1	1.3	3.0	-1.6	121*	1.76	0.0117*	0.128*	0.0977*	0.105*	0.0976*	0.103*
CCC(C)(C)n1nnnc1C(c1cccnc1)N1CCN(c2cccc(C(F)(F)F)c2)CC1 (configuration not stated)	-1.6	3.6	1.0	-3.16*	/	0.00677	0.00389*	0.0314	?	0.0183	0.00998
CSc1ccccc1NC(=O)CN(C)CC(=O)Nc1ccccc1C(F)(F)F	0.2	1.9	-0.7	-1.15	-1.14	/	/	/	/	/	/

From PubChem
